Results as given in ChEMBL document CHEMBL1135500, “Highly antibacterial active aminoacyl penicillin conjugates with acylated bis-catecholate siderophores based on secondary diamino acids and related compounds” (2002).
In brackets after ≈: the same amount, converted by molar mass.

Columns and labels:
Format in all cases: functional
[1] = tested on: Staphylococcus aureus; test: In vitro antibacterial activity against SG 511 strain of Staphylococcus aureus
Summary of the method: (§1)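 MIC by microbroth dilution in Mueller-Hinton broth following NCCLS guidelines.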

[2] = tested on: Stenotrophomonas maltophilia; test: In vitro antibacterial activity against GN 12873 strain of Stenotrophomonas maltophilia; summary of the method: as §1
[3] = tested on: Klebsiella pneumoniae; test: In vitro antibacterial activity against ATCC 100331 strain of Klebsiella pneumoniae; summary of the method: as §1
[4] = tested on: Serratia marcescens; test: In vitro antibacterial activity against SG 621 strain of Serratia marcescens; summary of the method: as §1
[5] = tested on: Pseudomonas aeruginosa; test: In vitro antibacterial activity against SG 137 strain of Pseudomonas aeruginosa; summary of the method: as §1
[6] = tested on: Escherichia coli; test: In vitro antibacterial activity against ATCC 25922 strain of Escherichia coli; summary of the method: as §1
[7] = tested on: Pseudomonas aeruginosa; test: In vitro antibacterial activity against ATCC 27853 strain of Pseudomonas aeruginosa; summary of the method: as §1

What does the source list for `COC(=O)Oc1cccc2c(=O)n(CCC(=O)Nc3cc(NC(=O)CCn4c(=O)oc5c(OC(=O)OC)cccc5c4=O)cc(C(=O)NC(C(=O)NC4C(=O)N5C4SC(C)(C)C5C(=O)O)c4ccccc4)c3)c(=O)oc12` (configuration not stated)?
MIC [1]: 6.25 µg/mL (≈ 5.86 µM); MIC [2]: 1.56 µg/mL (≈ 1.46 µM); MIC [3]: 0.2 µg/mL (≈ 0.188 µM); MIC [4]: 3.12 µg/mL (≈ 2.93 µM); MIC [5]: 0.05 µg/mL (≈ 0.0469 µM); MIC [6]: 6.25 µg/mL (≈ 5.86 µM); MIC [7]: 0.2 µg/mL (≈ 0.188 µM)

Which MIC [1] does the source give for `CC(=O)Oc1cccc(C(=O)NCCCCN(CC(=O)NC(C(=O)NC2C(=O)N3C2SC(C)(C)C3C(=O)O)c2ccc(O)cc2)C(=O)c2cccc(OC(C)=O)c2OC(C)=O)c1OC(C)=O` (configuration not stated) here?
The MIC was 5 µg/mL (≈ 5.35 µM).

What about the MIC [2] of the same molecule?
Its MIC is 0.005 µg/mL (≈ 0.00535 µM).

And the MIC [3]?
Its MIC is under 0.005 µg/mL.

And the MIC [4]?
The MIC was under 0.005 µg/mL.

And the MIC [5]?
The MIC was 0.01 µg/mL (≈ 0.0107 µM).

And the MIC [6]?
Its MIC is 0.01 µg/mL (≈ 0.0107 µM).

And the MIC [7]?
The MIC was 0.16 µg/mL (≈ 0.171 µM).

Which results are given for `COC(=O)Oc1cccc2c(=O)n(CCC(=O)Nc3cc(NC(=O)CCn4c(=O)oc5c(OC(=O)OC)cccc5c4=O)cc(C(=O)NC(C(=O)NC4C(=O)N5C4SC(C)(C)C5C(=O)O)c4ccc(O)cc4)c3)c(=O)oc12` (configuration not stated)?
MIC [1]: 0.4 µg/mL (≈ 0.37 µM); MIC [2]: 25 µg/mL (≈ 23.1 µM); MIC [3]: 6.25 µg/mL (≈ 5.78 µM); MIC [4]: 50 µg/mL (≈ 46.2 µM); MIC [5]: 6.25 µg/mL (≈ 5.78 µM); MIC [6]: 6.25 µg/mL (≈ 5.78 µM); MIC [7]: 6.25 µg/mL (≈ 5.78 µM)

Which results are given for `CC(=O)Oc1cccc(C(=O)NCCCCN(Cc2ccccc2C(=O)NC(C(=O)NC2C(=O)N3C2SC(C)(C)C3C(=O)O)c2ccccc2)C(=O)c2cccc(OC(C)=O)c2OC(C)=O)c1OC(C)=O` (configuration not stated)?
MIC [1]: 0.78 µg/mL (≈ 0.785 µM); MIC [2]: < 0.05 µg/mL; MIC [3]: < 0.05 µg/mL; MIC [4]: 0.4 µg/mL (≈ 0.402 µM); MIC [5]: 0.1 µg/mL (≈ 0.101 µM); MIC [6]: 0.4 µg/mL (≈ 0.402 µM); MIC [7]: 0.2 µg/mL (≈ 0.201 µM)

With `C[C@@H](O)[C@H]1C(=O)N2C(C(=O)O)=C(S[C@@H]3CN[C@H](C(=O)N(C)C)C3)[C@H](C)[C@H]12` [MEROPENEM] as the molecule, how does the MIC [1] read?
Its MIC is 0.1 µg/mL (≈ 0.261 µM).

And the MIC [2]?
The MIC was over 100 µg/mL.

And the MIC [3]?
Its MIC is 0.04 µg/mL (≈ 0.104 µM).

What about the MIC [4] of the same molecule?
Its MIC is 0.06 µg/mL (≈ 0.156 µM).

And the MIC [5]?
Its MIC is 0.2 µg/mL (≈ 0.522 µM).

And the MIC [6]?
The MIC was 0.04 µg/mL (≈ 0.104 µM).

And the MIC [7]?
The MIC was 0.4 µg/mL (≈ 1.04 µM).

`COC(=O)Oc1cc(Cl)c(Cl)c(C(=O)N(C)CCCN(CC(=O)NC(C(=O)NC2C(=O)N3C2SC(C)(C)C3C(=O)O)c2ccccc2)C(=O)c2c(Cl)c(Cl)cc(OC(=O)OC)c2OC(=O)OC)c1OC(=O)OC` (configuration not stated) was tested. Which MIC [1] did it give?
The MIC was 3.12 µg/mL (≈ 2.79 µM).

And the MIC [2]?
Its MIC is 0.05 µg/mL (≈ 0.0447 µM).

And the MIC [3]?
Its MIC is under 0.005 µg/mL.

And the MIC [4]?
Its MIC is 0.05 µg/mL (≈ 0.0447 µM).

And the MIC [5]?
Its MIC is 0.05 µg/mL (≈ 0.0447 µM).

What about the MIC [6] of the same molecule?
Its MIC is 0.02 µg/mL (≈ 0.0179 µM).

And the MIC [7]?
Its MIC is 0.1 µg/mL (≈ 0.0893 µM).

What does the source list for `CC(=O)Oc1ccc(C(=O)NCCCCN(CC(=O)NC(C(=O)NC2C(=O)N3C2SC(C)(C)C3C(=O)O)c2ccccc2)C(=O)c2ccc(OC(C)=O)c(OC(C)=O)c2)cc1OC(C)=O` (configuration not stated)?
MIC [1]: 0.78 µg/mL (≈ 0.85 µM); MIC [2]: 50 µg/mL (≈ 54.5 µM); MIC [3]: 0.4 µg/mL (≈ 0.436 µM); MIC [4]: 3.12 µg/mL (≈ 3.4 µM); MIC [5]: 0.2 µg/mL (≈ 0.218 µM); MIC [6]: 0.78 µg/mL (≈ 0.85 µM); MIC [7]: 0.78 µg/mL (≈ 0.85 µM)

Which results are given for `CC(=O)Oc1cccc(C(=O)N(C)CCCN(Cc2ccccc2C(=O)NC(C(=O)NC2C(=O)N3C2SC(C)(C)C3C(=O)O)c2ccccc2)C(=O)c2cccc(OC(C)=O)c2OC(C)=O)c1OC(C)=O` (configuration not stated)?
MIC [1]: 6.25 µg/mL (≈ 6.29 µM); MIC [2]: < 0.05 µg/mL; MIC [3]: 0.2 µg/mL (≈ 0.201 µM); MIC [4]: 0.24 µg/mL (≈ 0.241 µM); MIC [5]: 0.04 µg/mL (≈ 0.0402 µM); MIC [6]: 1.56 µg/mL (≈ 1.57 µM); MIC [7]: 0.4 µg/mL (≈ 0.402 µM)

What does the source list for `CC(=O)Oc1cccc(C(=O)N(C)CCCN(CC(=O)NC(C(=O)NC2C(=O)N3C2SC(C)(C)C3C(=O)O)c2ccccc2)C(=O)c2cccc(OC(C)=O)c2OC(C)=O)c1OC(C)=O` (configuration not stated)?
MIC [1]: 3.12 µg/mL (≈ 3.4 µM); MIC [2]: 0.02 µg/mL (≈ 0.0218 µM); MIC [3]: < 0.005 µg/mL; MIC [4]: 0.05 µg/mL (≈ 0.0545 µM); MIC [5]: 0.005 µg/mL (≈ 0.00545 µM); MIC [6]: 0.02 µg/mL (≈ 0.0218 µM); MIC [7]: 0.08 µg/mL (≈ 0.0872 µM)

With `CC(=O)Oc1cccc(C(=O)NCCN(CC(=O)NC(C(=O)NC2C(=O)N3C2SC(C)(C)C3C(=O)O)c2ccccc2)C(=O)c2cccc(OC(C)=O)c2OC(C)=O)c1OC(C)=O` (configuration not stated) as the molecule, how does the MIC [1] read?
Its MIC is 3.12 µg/mL (≈ 3.51 µM).

What about the MIC [2] of the same molecule?
The MIC was 0.78 µg/mL (≈ 0.877 µM).

What about the MIC [3] of the same molecule?
Its MIC is 0.1 µg/mL (≈ 0.112 µM).

And the MIC [4]?
Its MIC is 0.78 µg/mL (≈ 0.877 µM).

What about the MIC [5] of the same molecule?
The MIC was 0.4 µg/mL (≈ 0.449 µM).

What about the MIC [6] of the same molecule?
Its MIC is 0.78 µg/mL (≈ 0.877 µM).

What about the MIC [7] of the same molecule?
Its MIC is 0.78 µg/mL (≈ 0.877 µM).

How did the MIC [1] turn out when `CC(=O)Oc1cccc(C(=O)NCCCCN(Cc2ccc(OCC(=O)NC(C(=O)NC3C(=O)N4C3SC(C)(C)C4C(=O)O)c3ccccc3)cc2)C(=O)c2cccc(OC(C)=O)c2OC(C)=O)c1OC(C)=O` (configuration not stated) was run?
Its MIC is 1.56 µg/mL (≈ 1.52 µM).

And the MIC [2]?
Its MIC is 0.2 µg/mL (≈ 0.195 µM).

And the MIC [3]?
Its MIC is under 0.05 µg/mL.

And the MIC [4]?
The MIC was 6.25 µg/mL (≈ 6.1 µM).

What about the MIC [5] of the same molecule?
The MIC was 0.2 µg/mL (≈ 0.195 µM).

And the MIC [6]?
Its MIC is 0.78 µg/mL (≈ 0.762 µM).

What about the MIC [7] of the same molecule?
Its MIC is 6.25 µg/mL (≈ 6.1 µM).
